# Only some compounds are listed: those with a hit (about 2.5% of all), similar ones and a draw of the others.
# S100A4 MyoIIA = blocks human S100A4 binding to myosin IIA peptide | P26447 | S100A4/TAMRA-MyoIIA peptide fluorescence polarization | inhibition, % at 10.7 µM | 360,000 compounds, 0.14% hits | AID 652163;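 active means mean inhibition of at least 70% across replicates, with every replicate also reaching that level; inconclusive means mean inhibition reaches 70% but some replicates fall short; inactive means mean inhibition below 70%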
#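 Material: S100A4 monomer protein | Medium: HEPES pH 7.2 with CaCl2, KCl, NaCl, DTT, Triton | Reagent: Labelled myosin peptide probe, 5 nM | Doses: One dose per compound | Times: 5 min incubation before reading | Benchmarks: Neutral control DMSO, positive control TFP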
# E-sel inducer = E-selectin induction on HUVECs; P16581; HUVEC E-selectin immunofluorescence imaging; normalized: neutral wells 0, TNF-alpha wells 100; activation, % at 7.58 µM; 260,000 compounds, 0.37% hits;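 active means mean E-selectin-positive cell signal at least 10% of the positive control, reached in at least 60% of replicates, without over 20% cell loss; inconclusive means no rule given, readout overlaps actives, possibly toxicity-flagged; inactive means the rest, including those meeting only one limit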
# Target sequence (P16581 whole entry, looked up): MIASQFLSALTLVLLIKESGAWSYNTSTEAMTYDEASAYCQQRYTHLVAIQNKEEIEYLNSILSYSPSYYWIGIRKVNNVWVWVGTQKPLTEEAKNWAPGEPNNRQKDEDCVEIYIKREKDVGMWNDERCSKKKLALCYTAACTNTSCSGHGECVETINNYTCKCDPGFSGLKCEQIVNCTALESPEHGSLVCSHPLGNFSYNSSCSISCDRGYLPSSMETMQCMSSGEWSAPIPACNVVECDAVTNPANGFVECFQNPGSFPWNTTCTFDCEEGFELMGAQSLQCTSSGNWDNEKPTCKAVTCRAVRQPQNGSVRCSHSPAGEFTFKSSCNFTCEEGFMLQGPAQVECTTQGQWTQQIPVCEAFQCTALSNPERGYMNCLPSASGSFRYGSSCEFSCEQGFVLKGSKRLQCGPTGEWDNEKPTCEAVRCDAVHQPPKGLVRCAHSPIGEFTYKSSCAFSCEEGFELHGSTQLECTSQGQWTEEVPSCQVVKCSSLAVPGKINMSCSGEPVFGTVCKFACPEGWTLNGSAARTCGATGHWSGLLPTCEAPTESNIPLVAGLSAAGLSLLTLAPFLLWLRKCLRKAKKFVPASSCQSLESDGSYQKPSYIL
#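 System: HUVEC, human umbilical vein endothelial cells; quantity: 3,000 cells/well; buffer or medium: EGM-2 medium, gelatin-coated wells; dosing: single-point compound dose; detection: immunofluorescence imaging; evaluation: % PE-positive cells; benchmarks: TNF-alpha, DMSO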
# miR122 inh = miR-122 inhibition in Huh7 cells; activation (reporter increase), % at 12.5 µM; Huh7 miR-122 Renilla luciferase sensor, 48 h; neutral wells = 0, positive control = 100; 340,000 compounds, 0.3% hits; AID 602342;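 active means mean replicate activation score at least 90 and every replicate individually at or above 90; inconclusive means only one of the two criteria met; inactive means neither criterion met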;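 further: higher luciferase means less miR-122 activity so hits act as miR-122 inhibitors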
# FGF22 binding = FGF22 (human) thermal shift binding; recombinant FGF22 thermal shift, SYPRO orange fluorescence; percent of sucrose octasulfate shift, DMSO zero; activity (Tm shift, normalised), % at 9.99 µM; 340,000 compounds, 1.5% hits; AID 651658;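 active means mean Tm shift, scaled 0 neutral to 100 positive control, at about 1.3% or above, every replicate too, limit read from the data; inconclusive means no clear call, values can overlap the other calls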
# SIRT5 block = blocks human SIRT5 desuccinylation of peptide | 330,000 compounds, 1.1% hits | AID 652115 | inhibition, % at 15 µM | Purified SirT5, succinyl-peptide AMC, trypsin-coupled fluorescence | Q9NXA8; in the data active means inhibition above about 15%; inconclusive means no clear call, values can overlap the other calls
# The depositor's hits bear a star; ? = inconclusive; . = no result shown; [ ] = remark or other dose.
SMILES,S100A4 MyoIIA,E-sel inducer,miR122 inh,FGF22 binding,SIRT5 block
Cc1cc(C)c(NC(=O)c2ccccc2C(=O)c2ccccc2)c(C)c1,-4,-1,.,43*,-2
COc1ccc(NC(=O)N2CC(=O)N3[C@H](CO)[C@H](c4ccc(C#CCC5CCCC5)cc4)[C@H]3C2)cc1,-10,0,.,.,11
COCCN1CCN(Cc2cn(C)nc2-c2ccc(Oc3ccccc3)cc2)CC1,-1,.,6,0,-4
Fc1ccc(-c2csc(=S)[nH]2)cc1,-3,.,.,43*,0
Cc1ccc(S(=O)(=O)Nc2ccc3c(c2)C(=O)N([C@H](C)CO)C[C@H](C)[C@@H](CN(C)Cc2ccc(C(F)(F)F)cc2)OCCCC[C@@H](C)O3)cc1,4,.,-7[16.7 µM],0,2
C[C@H](CO)N1C[C@H](C)[C@H](CN(C)Cc2ccc(C(=O)Nc3ccccc3N)cc2)Oc2ccc(NS(=O)(=O)c3ccc(F)cc3)cc2CC1=O,-13,2,162*[16.7 µM],0,0
OC(CSc1ccc(F)cc1)CN1CCN(c2ccccc2)CC1 (stereo not given),-2,56*,3,0,-1
CCCNC(=O)N1CC2(CN(Cc3cccc(F)c3)C2)c2c([nH]c3cc(OC)ccc23)[C@@H]1CO,2,0,.,0,2
C[C@@H]1CN([C@@H](C)CO)S(=O)(=O)c2ccc(C3=CCCC3)cc2O[C@H]1CN(C)C(=O)c1cnccn1,2,0,13[16.7 µM],0,-1
CO[C@@H]1CN(C)C(=O)c2cc(NC(=O)C3CCCC3)ccc2OC[C@H](C)N(C)C[C@H]1C,4,0,0[16.7 µM],0,4
CCC(=O)N(Cc1cc(=O)[nH]c2ccccc12)c1ccccc1OC,-2,.,.,0,0
Clc1ccc(-c2cc(C3CCNCC3)[nH]n2)cc1,-1,1,-2,43*,0
CCCN1[C@H](C(=O)N(C)C)[C@@H](CO)[C@@H]2Cn3c(ccc(-c4ccc(OC)cc4)c3=O)[C@@H]21,-6,0,4[16.7 µM],0,-3
N/C(=N\NC(=O)c1ccc(F)cc1)c1cc2ccccc2oc1=O,5,4,.,43*,-4
C/C(=N\NC(=O)CN1CCN(S(=O)(=O)c2ccc(C)cc2)CC1)c1ccc(O)cc1,-4,0,-16,0,15*
C#CCOCCOCCOCCNc1nc(N2CCN(C(=O)C([C@@H](C)O)n3cc([C@@H](N)CCCCN)nn3)CC2)nc(N2CCN(C(=O)[C@H](CCCCN)n3cc([C@@H](N)[C@H](C)CC)nn3)CC2)n1 (stereo not given in full),-1,0,1,0,-7
CN1c2ccc(-c3cccc(F)c3)cc2[C@@H]2[C@@H](CCN2C(=O)C2CCCC2)[C@@H]1CO,.,0,-3[16.7 µM],.,.
COc1ccc2c3c(n(C)c2c1)[C@H](CO)N(CC1CC1)CC31CN(C(=O)Nc2c(C)noc2C)C1,.,0,.,.,.
Cc1cc(C2C(=O)c3ccccc3C2=O)c(C)c(C)c1C,-3,0,.,0,19*
Cc1noc(C)c1S(=O)(=O)Nc1ccc2c(c1)C(=O)N([C@@H](C)CO)C[C@H](C)[C@H](CN(C)C(=O)CCC(F)(F)F)OCCCC[C@@H](C)O2,0,0,3[16.7 µM],-1,2
CCOC(=O)c1cccc(N2C(=O)Nc3ccccc3N2O)c1,.,.,-2,.,.
O=C1CN(C(=O)c2ccccc2F)C(c2ccccc2)c2cc(F)ccc2N1 (stereo not given),-4,.,-4,0,-1
Cc1noc(C)c1NC(=O)Nc1ccc2c(c1)CC(=O)N([C@@H](C)CO)C[C@@H](C)[C@@H](CN(C)C(=O)Nc1ccc(C(F)(F)F)cc1)O2,17,0,6[16.7 µM],0,2
O=C(CCCN1C(=O)/C(=C\c2cccs2)SC1=S)Nc1cccc(C(=O)O)c1,5,.,.,1,.
CN(C)Cc1cn(CC[C@H]2CC[C@@H](NC(=O)Nc3ccccc3F)[C@@H](CO)O2)nn1,12,0,.,0,18*
SMILES,S100A4 MyoIIA,E-sel inducer,miR122 inh,FGF22 binding,SIRT5 block
COc1ccc(CC(=O)OCC(=O)Nc2ccc3c(c2)OCO3)cc1,-8,1,.,43*,-5
COC(=O)c1sc2ccccc2c1N,-15,0,-1,0,.
C[C@H](CO)N1C[C@H](C)[C@H](CN(C)C)Oc2ccc(NC(=O)Nc3ccccc3)cc2CC1=O,-8,273*,1[16.7 µM],.,0
Cc1ccc(S(=O)(=O)N(C)C[C@H]2OCCCC[C@H](C)Oc3ccc(NS(=O)(=O)c4ccccc4)cc3C(=O)N([C@@H](C)CO)C[C@@H]2C)cc1,0,0,-3[16.7 µM],0,19*
C[C@@H]1CCCCO[C@@H](CN(C)S(=O)(=O)c2cn(C)cn2)[C@H](C)CN([C@@H](C)CO)C(=O)c2cc(NC(=O)c3ccncc3)ccc2O1,9,1,5[16.7 µM],0,4
C=CCOc1ccccc1CN1CCC(CO)(CCOc2ccccc2)CC1,-27,0,9,43*,-1
O=C(O)CSc1ccc2ccccc2n1,.,.,7,.,.
Cc1ccc(CNC(=O)CCc2ccc(S(=O)(=O)NCC(C)C)cc2)cc1,1,1,.,0,29*
C=CCNC(=O)CC1C(=O)NCCN1Cc1c(F)cccc1Cl (stereo not given),-7,.,.,0,32*
COc1ccc(S(=O)(=O)Nc2ccc3c(c2)C(=O)N([C@@H](C)CO)C[C@H](C)[C@@H](CN(C)C(=O)Nc2ccc4c(c2)OCO4)OCCCC[C@H](C)O3)cc1,4,0,2[16.7 µM],0,-2
C[C@H](CO)N1C[C@H](C)[C@@H](CN(C)Cc2ccc(Oc3ccccc3)cc2)Oc2ccc(NC(=O)CCC(F)(F)F)cc2C1=O,-1,0,-2[16.7 µM],0,-1
C[C@@H]1CN([C@H](C)CO)C(=O)c2cccc(NS(=O)(=O)c3ccccc3)c2O[C@@H]1CN(C)C(=O)NC1CCCCC1,-22,0,8[16.7 µM],0,-4
COc1ccc(NC(=S)Nc2ccc(OC(F)F)cc2)cn1,-1,.,.,43*,0
Cc1cc(C)n(/C(=C\N(C)C)C(=O)c2cccc([N+](=O)[O-])c2)n1,4,0,-3,0,1
C/C=C/c1ccc([C@@H]2[C@H](CO)N(CC3CC3)C23CN(S(=O)(=O)CC)C3)cc1,-39,0,.,.,23*
O=C(NC[C@H]1[C@H](c2ccccc2)[C@H](CO)N1Cc1cccnc1)c1ccccn1,4,0,-8[16.7 µM],-1,17*
O=C(O)c1ccccc1NC(=O)c1cc(-c2ccccc2)nc2ccccc12,-4,0,-4,3.9*,4
O=C(C[C@H]1C=C[C@@H](NS(=O)(=O)c2ccc(F)cc2)[C@H](CO)O1)NCc1ccccc1F,-5,-1,.,.,5
COc1ccc(CCn2c(=O)c3cccnc3n(Cc3cccc([N+](=O)[O-])c3)c2=O)cc1OC,2,27*,.,0,0

# Source: PubChem BioAssay
